A word on the TGI: it is the reduction of tumour growth relative to the control group.

Activity and TGI data for one compound are collected here from ChEMBL document CHEMBL4038303, “Simultaneous Drug Targeting of the Promoter MYC G-Quadruplex and BCL2 i-Motif in Diffuse Large B-Cell Lymphoma Delays Tumor Growth” (J Med Chem, 2017).

Active and inactive are the calls of the source. The rule behind the calls is not given here.

Data set [1] is filed under the species Homo sapiens. The data set is described as follows: Stabilization of c-myc G-quadruplex DNA in MYC translocation-positive and BCL2 amplification-positive human U2932 cells assessed as potentiation of CPA-induced apoptosis by measuring increase in caspase-3 activity at 3 uM after 24 hrs in presence of NSC-59276 by AFC based fluorescence assay (reference value: 30%).

Data set [2] has as its system Mus musculus. The data set can be described thus: Toxicity in scid mouse xenografted with human U2932 cells assessed as survival at 5 mg/kg, ip administered for 5 consecutive days cotreated with NSC-59276 and CPA. It is filed as organism-based. The following applies: in vivo. The method, boiled down: (§1)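 SCID mice (6−8 weeks, female or male, serum immunoglobulin ≤20 μg/mL by ELISA) implanted subcutaneously in left flank with 10 × 10^6 U2932 cells in 100 μL saline; pair-matched by tumor volume; dosed ip daily for 5 days; controls received all compound diluents; tumor volume a2 × b/2; outliers by Grubbs' test; two-tailed t test with Šidák–Bonferroni correction.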
On the technique in general: A xenograft is tissue or cells of one species grown in another, often human tumour cells in immunodeficient mice.

The species named for data set [3] is Homo sapiens. The data set is described as follows: Binding affinity to c-myc G-quadruplex DNA in human VAL cells assessed as downregulation of MYC mRNA levels at 0.25 to 3 uM after 6 hrs by qPCR method. Type of data set: cell-based.
The test system of data set [4] is U2932. The data set is described as follows: Potentiation of CPA-induced antitumor activity against human U2932 cells xenografted in SCID mouse assessed as reduction in tumor burden AUC at 5 to 7.5 mg/kg, ip for 5 days cotreated with 10 mg/kg NSC-59276 measured on day 9 to 15 post first treatment. It is filed as functional, organism-based. The method, boiled down: (§2)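 U2932 DLBCL cells (10 × 10^6 in 100 μL sterile saline, viability >91%) injected subcutaneously into left flank of SCID mice (6−8 weeks, immunoglobulin ≤20 μg/mL). Mice pair-matched by tumor volume. Drugs given ip daily for 5 days, CPA 30 mg/kg; controls received all diluents. Tumor volume = a2 × b/2 (a smallest, b largest diameter); n = 5−8; Grubbs' test for outliers.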

Data set [5] concerns Mus musculus. The data set can be described thus: Toxicity in scid mouse xenografted with human U2932 cells assessed as change in body weight at 5 to 7.5 mg/kg, ip administered for 5 consecutive days in presence of CPA. Type of data set: organism-based. The note with it: in vivo. The procedure, abridged: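 In the follow-up U2932 subcutaneous xenograft study in SCID mice (pair-matched by tumor volume, n = 5−8), compound at 5 or 7.5 mg/kg was given ip daily for 5 days with 30 mg/kg cyclophosphamide and 10 mg/kg BCL2 i-motif ligand. Diluent was given in place of any absent agent. Body weight and survival were followed.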

The species entered for data set [6] is Homo sapiens. The data set can be described thus: Binding affinity to c-myc G-quadruplex DNA in MYC translocation-positive and BCL2 amplification-positive human U2932 cells assessed as downregulation of MYC mRNA levels after 24 hrs by qPCR method. The procedure, abridged:
(§3)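 DLBCL lines grown in RPMI with 10% FBS (SUDHL4 15% FBS) and penicillin/streptomycin. Cells exposed for 24 h to rising concentrations up to 3 μM; DMSO as vehicle control. Total RNA isolated, target mRNA measured by TaqMan real-time qPCR, normalized to TBP and expressed relative to untreated cells; triplicate experiments, two-tailed t test.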
(Real-time PCR tracks product formation cycle by cycle.)

The species named for data set [7] is Homo sapiens. The data set can be described thus: Stabilization of c-myc G-quadruplex DNA in BCL2 and MYC translocation-positive human VAL cells assessed as potentiation of CPA-induced apoptosis by measuring increase in caspase-3 activity at 3 uM after 24 hrs in presence of NSC-59276 by AFC based fluorescence assay (reference value: 30%).
Data set [8] is filed under the species Homo sapiens. The data set is described as follows: Binding affinity to c-myc G-quadruplex DNA in BCL2 translocation-positive human SUDHL4 cells assessed as downregulation of MYC mRNA levels up to 3 uM after 24 hrs by qPCR method relative to control. The method, boiled down:
as §3

The species named for data set [9] is Homo sapiens. The data set can be described thus: Binding affinity to c-myc G-quadruplex DNA in BCL2 translocation-positive human SUDHL4 cells assessed as downregulation of MYC mRNA levels at 0.25 to 3 uM after 6 hrs by qPCR method.
The species named for data set [10] is Homo sapiens. The data set can be described thus: Binding affinity to c-myc G-quadruplex DNA in human HT cells assessed as downregulation of MYC protein levels up to 3 uM after 24 hrs by Western blot analysis. Type of data set: cell-based. The procedure, abridged:
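Cell lines treated 24 h with compound up to 3 μM, with untreated and DMSO-treated controls. Lysates (20 μg total protein) probed by Western blot for BCL2 or MYC with antibodies at 1:1000; actin as loading control. Blots representative of triplicate experiments.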
A general note: Immunoblotting shows a protein as a band on a membrane.

The subject of data set [11] is U2932. The data set can be described thus: Potentiation of CPA-induced antitumor activity against human U2932 cells xenografted in SCID mouse assessed as tumor growth inhibition at 7.5 mg/kg, ip for 5 days cotreated with 10 mg/kg NSC-59276 measured on day 9 post first treatment (reference value: 50%). Type of data set: functional. The procedure, abridged:
as §2

Data set [12] has as its system Mus musculus. The data set is described as follows: Toxicity in SCID mouse xenografted with human U2932 cells assessed as survival at 7.5 mg/kg, ip administered for 5 consecutive days in presence of CPA. Type of data set: organism-based. The note with it: in vivo. The method, boiled down:
as §1

Data set [13] relates to Mus musculus. The data set is described as follows: Reduction in Myc mRNA level in SCID mouse xenografted with human U2932 cells at 2.5 to 5 mg/kg, ip administered for 5 consecutive days cotreated with CPA by qPCR method. It is filed as functional, organism-based. The method, boiled down:
(§4)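 Tumors from U2932 xenograft SCID mice given ip treatment daily for 5 days were harvested. Total RNA was taken from the same tumor preparations used for protein lysates, and MYC or BCL2 mRNA was quantified by TaqMan qPCR normalized to TBP. Comparisons were made with diluent-treated mice or CPA-only mice.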

The species entered for data set [14] is Homo sapiens. The data set is described as follows: Binding affinity to c-myc G-quadruplex DNA in MYC translocation-positive and BCL2 amplification-positive human U2932 cells assessed as downregulation of MYC mRNA levels up to 3 uM after 24 hrs by qPCR method relative to control. The method, boiled down:
as §3

For data set [15], the system named is Mus musculus. The data set can be described thus: Effect on BCL2 mRNA level in SCID mouse xenografted with human U2932 cells at 2.5 to 5 mg/kg, ip administered for 5 consecutive days cotreated with CPA by qPCR method. Type of data set: functional, organism-based. The method, boiled down:
as §4

For data set [16], the system named is Mus musculus. The data set can be described thus: Toxicity in scid mouse xenografted with human U2932 cells assessed as change in body weight at 2.5 to 5 mg/kg, ip administered for 5 consecutive days in presence of CPA. It is filed as organism-based. The following applies: in vivo. The procedure, abridged:
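SCID mice aged 6−8 weeks with serum Ig ≤20 μg/mL received U2932 cells (10 × 10^6 in 100 μL saline) subcutaneously in the left flank. Mice were pair-matched by tumor volume. Compound at 2.5 or 5 mg/kg with 50 mg/kg cyclophosphamide was given ip daily for 5 days. Controls received the diluents. Grubbs' test was used to exclude outliers.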

The species entered for data set [17] is Homo sapiens. The data set can be described thus: Binding affinity to BLC2 G-quadruplex DNA in BCL2 translocation-positive human SUDHL4 cells assessed as downregulation of BLC2 mRNA levels at 3 uM after 24 hrs by qPCR method. The method, boiled down:
as §3

Data set [18] deals with U2932. The data set is described as follows: Potentiation of CPA-induced antitumor activity against human U2932 cells xenografted in SCID mouse assessed as reduction in tumor burden at 2.5 mg/kg, ip administered for 5 consecutive days measured up to 10 days post first treatement. Type of data set: functional, organism-based. The procedure, abridged:
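SCID mice bearing subcutaneous left-flank U2932 xenografts (10 × 10^6 cells in saline), pair-matched by tumor volume. Test agent given ip daily for 5 days with 50 mg/kg CPA; diluent-treated and CPA-alone controls. Tumor volume estimated as a2 × b/2 from smallest and largest diameters. Grubbs' test for outliers; two-tailed Student's t test.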

Turning to `Cc1c2ccncc2c(C)c2c1[nH]c1ccc(OCCN(C)C)cc12.Cl.Cl`, the Activity was 100% in the data set filed under Homo sapiens [1]; “Non-Toxic” with Mus musculus [2]; “Non-Toxic” with Mus musculus [5]; “Dose-dependent effect” in the data set filed under Homo sapiens [6]; 100% in the data set listed under Homo sapiens [7]; under 90% in the data set filed under Homo sapiens [8]. The Activity result is “Non-Toxic” with Mus musculus [12], under 90% in the data set listed under Homo sapiens [14] and “Non-Toxic” with Mus musculus [16]. The outcome in the data set filed under Homo sapiens [3], in the data set on U2932 [4], in the data set listed under Homo sapiens [9], in the data set listed under Homo sapiens [10], in the data set on Mus musculus [13] and in the data set filed under Homo sapiens [17] was Active. In the data set on U2932 [18], the outcome was Active. Further, in the data set on U2932 [11], the TGI is listed as 50%. Also, in the data set with Mus musculus [15], the outcome was inactive.
